ChEMBL document CHEMBL4831490, “Silyl resveratrol derivatives as potential therapeutic agents for neurodegenerative and neurological diseases” (Eur J Med Chem, 2021)
≈ marks a conversion by molar mass, not a printed value. Calls of active or inactive are those of the source. The rule behind the calls is not given here.

What was measured:
Danio rerio = organism: Danio rerio; assay: Neuroprotective activity against PTZ-induced neuronal damage in 5 dpf zebrafish AB larvae assessed as effect on AChE activity at 10 uM pretreated for 1 hr followed by removal of medium and subsequent addition of fresh medium containing PTZ and compounds measured after 6 hrs by Ellman's method; format: functional, organism-based; conditions: time 7.0 hrs
Method in brief: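 Zebrafish AB larvae at 120 hpf, five per well, ten replicates, two independent experiments. Pretreated 1 h at 26 °C with compound (10 µM) in water with 0.1% DMSO, then after a media change kept 6 h at 26 °C with compound plus 5 mM PTZ. Physostigmine (20 µM) was the control inhibitor. Homogenate supernatant assayed by Ellman method; activity normalized to BCA protein, as % of control.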

[1] = Toxicity in 3hpf zebrafish AB embryo assessed as NOAEL measured 96 hpf; design: species or system Danio rerio; conditions: in vivo, 96 h
Method in brief: (§1)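 Zebrafish AB embryos collected at 3 hpf, 20 per well, in E3 medium with graded compound concentrations. Incubated 28.5 °C for 93 h further (to 96 hpf), mortality scored. NOEC/LOEC defined by mortality above 20%. Controls: 0.1% DMSO, three replicates; DEAB at 5 concentrations.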

[2] = Toxicity in 3hpf zebrafish AB embryo assessed as LOAEL measured 96 hpf; design: species or system Danio rerio; conditions: in vivo, 96 h; method in brief: as §1
[3] = Aqueous solubility of the compound; format: physicochemical
[4] = Toxicity in 3hpf zebrafish AB embryo assessed as median lethal dose measured 96 hpf; design: species or system Danio rerio; conditions: in vivo
Method in brief: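 AB zebrafish embryos collected 3 hpf, 20 per well in E3 medium with graded compound concentrations, kept at 28.5 °C to 96 hpf. LC50 was fitted as a sigmoid to mortality. NOEC/LOEC used >20% mortality as the effect. Negative control was 0.1% DMSO in triplicate; DEAB (0.1 µM–1 mM) served as positive control.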

RAW264.7 [5] = assay: Antiinflammatory activity in mouse RAW 264.7 cells assessed as decrease in LPS-induced TNF-alpha production at 10 uM measured after 24 hrs by ELISA; format: functional, cell-based
Method in brief: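 RAW 264.7 macrophages, 5 × 10⁵ per well, given compound at 10 µM then stimulated with LPS (final 100 ng/mL). TNF-α in supernatants after 24 h measured by ELISA with capture/biotinylated detection antibody pairs.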

SH-SY5Y [6] = assay: Neuroprotective activity against H2O2-induced oxidative stress in human SH-SY5Y cells assessed as increase in cell viability at 10 uM pretreated with H2O2 for 10 mins followed by compound treatment and measured after 24 hrs by MTT assay; format: functional, cell-based
RAW264.7 [7] = assay: Antiinflammatory activity in mouse RAW 264.7 cells assessed as decrease in LPS-induced IL-6 production at 10 uM measured after 24 hrs by ELISA; format: functional, cell-based
Method in brief: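 RAW 264.7 macrophages, 5 × 10⁵ per well, compound added then stimulated with LPS (final 100 ng/mL) or left unstimulated; IL-6 in supernatant measured after 24 h by sandwich ELISA with capture/biotinylated detection antibodies.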

[8] = Stability of the compound in PBS buffer assessed as parent compound remaining measured after 72 hrs; format: physicochemical; conditions: read-out: Stability
Method in brief: (§2)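 Compound incubated 72 h in PBS 1x (pH 7.4) or in SH-SY5Y culture medium; percentage of compound remaining determined.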

[9] = Stability of the compound in human SH-SY5Y cells assessed as parent compound remaining measured after 72 hrs; format: ADME; conditions: read-out: Stability; method in brief: as §2
SH-SY5Y [10] = assay: Cytotoxicity against human SH-SY5Y cells assessed as reduction in cell viability at 10 uM measured after 24 hrs by MTT assay relative to control; format: cell-based
Method in brief: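 SH-SY5Y cells grown in DMEM-F12 with 10% iFBS on collagen-pretreated plates; 2 × 10⁴ cells per well, left 24 h before compound in DMSO (final 1% DMSO) at 1, 10 and 100 µM. Viability by MTT 24 h after addition; mean and SD of at least eight readings from various experiments.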

SH-SY5Y [11] = assay: Neuroprotective activity against H2O2-induced oxidative stress in human SH-SY5Y cells assessed as increase in cell viability at 100 uM pretreated with H2O2 for 10 mins followed by compound treatment and measured after 24 hrs by MTT assay relative to control; format: functional
Mus musculus [12] = assay: Neuroprotective activity in C57BL/6 mouse model of 3-NP-induced intoxication assessed as reduction in truncal dystonia at 20 mg/kg, ip measured after 5 days relative to control; format: functional; design: scale not given: the % may be the effect or the level left; conditions: time 5 day, in the assay text read “overall motor score” for “truncal dystonia”
Method in brief: (§3)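 C57BL/6 mice, 12 weeks old, n = 7 per group. 3-NP given i.p. twice daily, 10 h apart: 4 × 20, 4 × 40, 2 × 60 mg/kg (cumulative 360 mg/kg over 5 days). Compound 20 mg/kg i.p. in 13% hydroxypropyl-β-cyclodextrin with 2% Tween-80, given just before each morning 3-NP dose. Weight and motor scoring done before injections, last one 3 h after final 3-NP dose. Rotarod latency to fall read after the 360 mg/kg cumulative dose.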

Mus musculus [13] = assay: Neuroprotective activity in C57BL/6 mouse model of 3-NP-induced intoxication assessed as effect on body weight at 20 mg/kg, ip measured after 5 days (91.4 %); format: functional; conditions: time 5 day; method in brief: as §3
Mus musculus [14] = assay: Antioxidant activity in C57BL/6 mouse model of 3-NP-induced oxidative stress assessed as increase in SOD2 mRNA expression at 20 mg/kg, ip by qRT-PCR method; format: functional, organism-based; method in brief: as §3
[15] = Hydrolytic stability of the compound in mouse serum assessed as parent compound remaining measured after 1 hr; format: ADME, cell-free; conditions: read-out: Stability
Method in brief: (§4)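 Hydrolytic stability measured in mouse serum at 1 h and 24 h.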

[16] = Hydrolytic stability of the compound in mouse serum assessed as parent compound remaining measured after 24 hrs; format: ADME, cell-free; conditions: read-out: Stability; method in brief: as §4
Mus musculus [17] = assay: Immunosuppressive activity in MOG (35 to 55 residues)/pertussis toxin-induced experimental autoimmune encephalomyelitis C57BL/6 mouse model assessed as reduction in clinical scores at 20 mg/kg, ip starting from 20 days post disease progression and administered for 2 weeks; format: functional, organism-based
Mus musculus [18] = assay: Neuroprotective activity in C57BL/6 mouse model of 3-NP-induced intoxication assessed as reduction in IL6 production at 20 mg/kg, ip by sandwich ELISA
Mus musculus [19] = assay: Neuroprotective activity in C57BL/6 mouse model of 3-NP-induced intoxication assessed as improvement in latency to fall at 20 mg/kg, ip by rotarod test relative to control; format: functional; method in brief: as §3
RAW264.7 [20] = assay: Antiinflammatory activity in mouse RAW 264.7 cells assessed as inhibition of LPS-induced nitric oxide production at 10 uM measured after 24 hrs by Griess reagent assay; format: functional, cell-based
Method in brief: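 NO in 24 h culture supernatants of LPS-stimulated RAW 264.7 cells (compound 10 µM, LPS final 100 ng/mL) estimated indirectly as nitrite concentration.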

Row | SMILES | NOAEL [1] [µM] | LOAEL [2] [µM] | LC50 at 96 h [4] [µM] | Activity (RAW264.7 [5]) | Activity (SH-SY5Y [6]) | further results
1 | Oc1ccc(/C=C/c2cc(O)cc(O)c2)cc1 [RESVERATROL] | 1000 | > 1000 | > 1000 | – | – | Activity (Danio rerio): Active; solubility [3]: 50 µg/mL (≈ 219 µM)
2 | CC(C)(C)[Si](C)(C)Oc1ccc(/C=C/c2cc(O)cc(O[Si](C)(C)C(C)(C)C)c2)cc1 | – | – | – | Active | Active | –
3 | CC(C)[Si](Oc1ccc(/C=C/c2cc(O)cc(O[Si](C(C)C)(C(C)C)C(C)C)c2)cc1)(C(C)C)C(C)C | > 1000 | 1000 | > 1000 | Active | Active | Activity (RAW264.7 [7]): Active
4 | CC(C)[Si](Oc1cc(/C=C/c2ccc(O[C@H]3O[C@@H](CO)[C@H](O)[C@@H](O)[C@@H]3O)cc2)cc(O[Si](C(C)C)(C(C)C)C(C)C)c1)(C(C)C)C(C)C | 1000 | 1000 | > 1000 | – | – | –
5 | CC(C)[Si](Oc1ccc(/C=C/c2cc(O[C@@H]3O[C@H](CO)[C@@H](O)[C@H](O)[C@H]3O)cc(O[Si](C(C)C)(C(C)C)C(C)C)c2)cc1)(C(C)C)C(C)C | 1000 | 1000 | > 1000 | – | – | remaining at 72 h [8]: > 80%; remaining at 72 h [9]: > 80%
6 | CC(C)[Si](Oc1ccc(/C=C/c2cc(O)cc(O)c2)cc1)(C(C)C)C(C)C | – | – | – | – | Active | Activity (SH-SY5Y [10]): > 50%
7 | CC[Si](CC)(CC)Oc1cc(O)cc(/C=C/c2ccc(O)cc2)c1 | – | – | – | Active | – | –
8 | CCNC(=O)Oc1ccc(/C=C/c2cc(O[Si](C(C)C)(C(C)C)C(C)C)cc(O[Si](C(C)C)(C(C)C)C(C)C)c2)cc1 | 1000 | 1000 | – | – | – | –
9 | CC[Si](CC)(CC)Oc1ccc(/C=C/c2cc(O)cc(O[Si](CC)(CC)CC)c2)cc1 | 100 | 1000 | 380 | Active | Active | Activity (Danio rerio): Active
10 | CC[Si](CC)(CC)Oc1ccc(/C=C/c2cc(O)cc(O)c2)cc1 | – | – | – | Active | – | –
11 | CC(C)[Si](Oc1cc(/C=C/c2ccc(O)cc2)cc(O[Si](C(C)C)(C(C)C)C(C)C)c1)(C(C)C)C(C)C | – | – | – | – | Active | Activity (Danio rerio): Active; Activity (SH-SY5Y [11]): 100%; Activity (RAW264.7 [7]): Active; remaining at 72 h [8]: > 80%; remaining at 72 h [9]: > 80%
12 | CC(C)(C)[Si](C)(C)Oc1cc(O)cc(/C=C/c2ccc(O)cc2)c1 | – | – | – | – | Active | Activity (SH-SY5Y [10]): > 50%
13 | CC(C)(C)[Si](C)(C)Oc1cc(/C=C/c2ccc(O)cc2)cc(O[Si](C)(C)C(C)(C)C)c1 | – | – | – | Active | Active | –
14 | CCCC(=O)Oc1ccc(/C=C/c2cc(O[Si](CC)(CC)CC)cc(O[Si](CC)(CC)CC)c2)cc1 | 100 | 1000 | 407 | – | – | –
15 | CCCCCCCC(=O)OC[C@@H]1O[C@H](Oc2ccc(/C=C/c3cc(O[Si](C(C)C)(C(C)C)C(C)C)cc(O[Si](C(C)C)(C(C)C)C(C)C)c3)cc2)[C@@H](O)[C@H](O)[C@H]1O | 100 | 1000 | 407 | – | – | Activity (Danio rerio): Active; Activity (Mus musculus [12]): 26.5%; Activity (Mus musculus [13]): 94.8%; Activity (Mus musculus [14]): Active; remaining at 1 h [15]: 75%; remaining at 24 h [16]: 15%; Activity (Mus musculus [17]): Active; Activity (Mus musculus [18]): Active; remaining at 72 h [8]: > 80%; Activity (Mus musculus [19]): 10%; remaining at 72 h [9]: > 80%
16 | CC(C)[Si](Oc1cc(O)cc(/C=C/c2ccc(O)cc2)c1)(C(C)C)C(C)C | – | – | – | – | Active | Activity (SH-SY5Y [10]): > 50%
17 | CCCCCCCC(=O)OC[C@H]1O[C@@H](Oc2cc(/C=C/c3ccc(O[Si](C(C)C)(C(C)C)C(C)C)cc3)cc(O[Si](C(C)C)(C(C)C)C(C)C)c2)[C@H](O)[C@@H](O)[C@@H]1O | 100 | 1000 | 407 | – | – | –
18 | CC[Si](CC)(CC)Oc1cc(/C=C/c2ccc(O)cc2)cc(O[Si](CC)(CC)CC)c1 | 100 | 1000 | 475 | Active | – | Activity (Danio rerio): Active; inhibition (RAW264.7 [20]): Active
19 | CCCCCCCC(=O)OC[C@H]1O[C@@H](Oc2cc(O)cc(/C=C/c3ccc(O)cc3)c2)[C@H](O)[C@@H](O)[C@@H]1O | 1 | 10 | – | Active | – | –
